Assay results taken from ChEMBL document CHEMBL2311435, “Development of 18F-labeled picolinamide probes for PET imaging of malignant melanoma” (J Med Chem, 2013).

Columns and labels:
[1] = test system: Brain; assay: Biodistribution in brain of C57BL/6 mouse xenografted with mouse B16F10 cells at 3.7 MBq, iv after 1 hr by gamma-scintillation counting analysis; assay type: ADME, organism-based, B16-F10; details: in vivo
Method in brief: (§1)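 1.0 × 10^6 B16F10 cells in PBS injected subcutaneously into the right shoulder of C57BL/6 mice, grown to 0.5 cm (~10 day). Tail-vein injection of about 3.7 MBq (100 μCi) 18F probe in PBS (0.1 M, pH 7.4). Killed at 1.0 or 2.0 h p.i. (n = 4 per group). Tissues excised, weighed and gamma-counted; uptake expressed as %ID/g, mean ± SD.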

[2] = test system: Stomach; assay: Biodistribution in stomach of C57BL/6 mouse xenografted with mouse B16F10 cells at 3.7 MBq, iv after 1 hr by gamma-scintillation counting analysis; assay type: ADME, organism-based, B16-F10; details: in vivo; method in brief: as §1
[3] = test system: Spleen; assay: Biodistribution in spleen of C57BL/6 mouse xenografted with mouse B16F10 cells at 3.7 MBq, iv after 1 hr by gamma-scintillation counting analysis; assay type: ADME, organism-based, B16-F10; details: in vivo; method in brief: as §1
[4] = test system: Liver; assay: Biodistribution in liver of C57BL/6 mouse xenografted with mouse B16F10 cells at 3.7 MBq, iv after 1 hr by gamma-scintillation counting analysis; assay type: ADME, organism-based, B16-F10; details: in vivo; method in brief: as §1
[5] = test system: Heart; assay: Biodistribution in heart of C57BL/6 mouse xenografted with mouse B16F10 cells at 3.7 MBq, iv after 1 hr by gamma-scintillation counting analysis; assay type: ADME, organism-based, B16-F10; details: in vivo; method in brief: as §1
[6] = Drug uptake in tumor of C57BL/6 mouse xenografted with mouse B16F10 cells at 3.7 MBq, iv after 5 mins by PET imaging analysis; assay type: ADME, organism-based, Neoplasm, B16-F10; details: in vivo
Method in brief: (§2)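 Dynamic small-animal PET in B16F10 tumor-bearing mice (n = 4) after tail-vein injection of ~3.7 MBq (100 μCi). Scanning began ~2.0 min post-injection and ran 35 min (6×20 s, 8×60 s, 10×150 s; 24 frames). ROI counts converted to %ID/g assuming 1 g/ml tissue density. No attenuation correction.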

[7] = test system: Mus musculus; assay: Biodistribution in tumor of C57BL/6 mouse xenografted with mouse B16F10 cells at 3.7 MBq, iv after 1 hr by gamma-scintillation counting analysis; assay type: ADME, organism-based, Neoplasm, B16-F10; details: in vivo; method in brief: as §1
[8] = test system: Blood; assay: Biodistribution in blood of C57BL/6 mouse xenografted with mouse B16F10 cells at 3.7 MBq, iv after 1 hr by gamma-scintillation counting analysis; assay type: ADME, organism-based, B16-F10; details: in vivo; method in brief: as §1
[9] = Drug uptake in tumor of C57BL/6 mouse xenografted with mouse B16F10 cells at 3.7 MBq, iv after 2 hrs by PET imaging analysis; assay type: ADME, organism-based, Neoplasm, B16-F10; details: in vivo
Method in brief: (§3)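 Static small-animal PET at 0.5, 1 and 2 h after tail-vein injection of ~3.7 MBq (100 μCi) into B16F10-bearing C57BL/6 mice (n = 4 per probe). Isoflurane anesthesia, 5% induction and 2% maintenance in O2. Decay-corrected images. ROI-derived %ID/g assumes 1 g/ml density, without attenuation correction. Mean ± SD.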

[10] = Drug uptake in tumor of C57BL/6 mouse xenografted with mouse B16F10 cells at 3.7 MBq, iv after 1 hr by PET imaging analysis; assay type: ADME, organism-based, Neoplasm, B16-F10; details: in vivo; method in brief: as §3
[11] = Drug uptake in tumor of C57BL/6 mouse xenografted with mouse B16F10 cells at 3.7 MBq, iv after 0.5 hrs by PET imaging analysis; assay type: ADME, organism-based, Neoplasm, B16-F10; details: in vivo; method in brief: as §3
[12] = test system: Kidney; assay: Drug uptake in kidney of C57BL/6 mouse xenografted with mouse B16F10 cells at 3.7 MBq, iv after 5 mins by PET imaging analysis; assay type: ADME, organism-based, B16-F10; details: in vivo; method in brief: as §2
[13] = test system: Nucleic Acid; assay: Ratio of drug uptake in tumor to lungs of C57BL/6 mouse xenografted with mouse B16F10 cells at 3.7 MBq, iv after 2 hrs by gamma-scintillation counting analysis; assay type: ADME, organism-based, B16-F10; details: in vivo
Method in brief: (§4)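 Same subcutaneous B16F10 model and tail-vein dose of about 3.7 MBq (100 μCi), n = 4 per group. Dissection at 1 or 2 h p.i. Gamma-counter %ID/g of tumor divided by that of blood, lung, liver or muscle, given as mean ± SD.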

[14] = test system: Nucleic Acid; assay: Ratio of drug uptake in tumor to blood of C57BL/6 mouse xenografted with mouse B16F10 cells at 3.7 MBq, iv after 2 hrs by gamma-scintillation counting analysis; assay type: ADME, organism-based, B16-F10; details: tumour; method in brief: as §4
[15] = test system: Nucleic Acid; assay: Ratio of drug uptake in tumor to muscle of C57BL/6 mouse xenografted with mouse B16F10 cells at 3.7 MBq, iv after 1 hr by gamma-scintillation counting analysis; assay type: ADME, organism-based, B16-F10; details: in vivo; method in brief: as §4
[16] = test system: Nucleic Acid; assay: Ratio of drug uptake in tumor to liver of C57BL/6 mouse xenografted with mouse B16F10 cells at 3.7 MBq, iv after 1 hr by gamma-scintillation counting analysis; assay type: ADME, organism-based, B16-F10; details: in vivo; method in brief: as §4
[17] = test system: Nucleic Acid; assay: Ratio of drug uptake in tumor to lungs of C57BL/6 mouse xenografted with mouse B16F10 cells at 3.7 MBq, iv after 1 hr by gamma-scintillation counting analysis; assay type: ADME, organism-based, B16-F10; details: in vivo; method in brief: as §4
[18] = test system: Nucleic Acid; assay: Ratio of drug uptake in tumor to blood of C57BL/6 mouse xenografted with mouse B16F10 cells at 3.7 MBq, iv after 1 hr by gamma-scintillation counting analysis; assay type: ADME, organism-based, B16-F10; details: tumour; method in brief: as §4
[19] = test system: Muscle tissue; assay: Biodistribution in muscle of C57BL/6 mouse xenografted with mouse B16F10 cells at 3.7 MBq, iv after 2 hrs by gamma-scintillation counting analysis; assay type: ADME, organism-based, B16-F10; details: in vivo; method in brief: as §1
[20] = test system: Kidney; assay: Biodistribution in kidney of C57BL/6 mouse xenografted with mouse B16F10 cells at 3.7 MBq, iv after 2 hrs by gamma-scintillation counting analysis; assay type: ADME, organism-based, B16-F10; details: in vivo; method in brief: as §1
[21] = test system: Brain; assay: Biodistribution in brain of C57BL/6 mouse xenografted with mouse B16F10 cells at 3.7 MBq, iv after 2 hrs by gamma-scintillation counting analysis; assay type: ADME, organism-based, B16-F10; details: in vivo; method in brief: as §1
[22] = test system: Pancreas; assay: Biodistribution in pancreas of C57BL/6 mouse xenografted with mouse B16F10 cells at 3.7 MBq, iv after 2 hrs by gamma-scintillation counting analysis; assay type: ADME, organism-based, B16-F10; details: in vivo; method in brief: as §1
[23] = test system: Spleen; assay: Biodistribution in spleen of C57BL/6 mouse xenografted with mouse B16F10 cells at 3.7 MBq, iv after 2 hrs by gamma-scintillation counting analysis; assay type: ADME, organism-based, B16-F10; details: in vivo; method in brief: as §1
[24] = test system: Liver; assay: Biodistribution in liver of C57BL/6 mouse xenografted with mouse B16F10 cells at 3.7 MBq, iv after 2 hrs by gamma-scintillation counting analysis; assay type: ADME, organism-based, B16-F10; details: in vivo; method in brief: as §1
[25] = test system: Mus musculus; assay: Biodistribution in lungs of C57BL/6 mouse xenografted with mouse B16F10 cells at 3.7 MBq, iv after 2 hrs by gamma-scintillation counting analysis; assay type: ADME, organism-based, Lung, B16-F10; details: in vivo; method in brief: as §1
[26] = test system: Heart; assay: Biodistribution in heart of C57BL/6 mouse xenografted with mouse B16F10 cells at 3.7 MBq, iv after 2 hrs by gamma-scintillation counting analysis; assay type: ADME, organism-based, B16-F10; details: in vivo; method in brief: as §1
[27] = test system: Blood; assay: Biodistribution in blood of C57BL/6 mouse xenografted with mouse B16F10 cells at 3.7 MBq, iv after 2 hrs by gamma-scintillation counting analysis; assay type: ADME, organism-based, B16-F10; details: in vivo; method in brief: as §1
[28] = test system: Mus musculus; assay: Biodistribution in tumor of C57BL/6 mouse xenografted with mouse B16F10 cells at 3.7 MBq, iv after 2 hrs by gamma-scintillation counting analysis; assay type: ADME, organism-based, Neoplasm, B16-F10; details: in vivo; method in brief: as §1
[29] = test system: Muscle tissue; assay: Biodistribution in muscle of C57BL/6 mouse xenografted with mouse B16F10 cells at 3.7 MBq, iv after 1 hr by gamma-scintillation counting analysis; assay type: ADME, organism-based, B16-F10; details: in vivo; method in brief: as §1
[30] = test system: Zone of skin; assay: Biodistribution in skin of C57BL/6 mouse xenografted with mouse B16F10 cells at 3.7 MBq, iv after 1 hr by gamma-scintillation counting analysis; assay type: ADME, organism-based, B16-F10; details: in vivo; method in brief: as §1

Drug uptake [1]: 1.28 % ID/g | Drug uptake [2]: 4.26 % ID/g | Drug uptake [3]: 1.78 % ID/g | Drug uptake [4]: 4.71 % ID/g | Drug uptake [5]: 1.17 % ID/g | Drug uptake [6]: 5.28 % ID/g | Drug uptake [7]: 15.2 % ID/g | Drug uptake [8]: 0.42 % ID/g | Drug uptake [9]: 16.87 % ID/g | Drug uptake [10]: 16.61 % ID/g | Drug uptake [11]: 12.74 % ID/g | Drug uptake [12]: 24.91 % ID/g | Ratio [13]: 24.92 | Ratio [14]: 88.25 | Ratio [15]: 13.84 | Ratio [16]: 3.79 | Ratio [17]: 9.94 | Ratio [18]: 41.44 | Drug uptake [19]: 0.41 % ID/g | Drug uptake [20]: 1.03 % ID/g | Drug uptake [21]: 0.42 % ID/g | Drug uptake [22]: 0.61 % ID/g | Drug uptake [23]: 1.13 % ID/g | Drug uptake [24]: 3.32 % ID/g | Drug uptake [25]: 0.69 % ID/g | Drug uptake [26]: 0.59 % ID/g | Drug uptake [27]: 0.19 % ID/g | Drug uptake [28]: 16.97 % ID/g | Drug uptake [29]: 1.16 % ID/g | Drug uptake [30]: 1.3 % ID/g
SMILES: CCN(CC)CCNC(=O)c1ccc([18F])cn1
